According to ChEMBL document CHEMBL1126794, “2-(Quinuclidin-3-yl)pyrido[4,3-b]indol-1-ones and isoquinolin-1-ones. Potent conformationally restricted 5-HT3 receptor antagonists” (J Med Chem, 1993):

Key:
[1] = target: T1, Serotonin 3 (5-HT3) receptor (Rattus norvegicus, UniProt P35563+Q9JJ16); assay: Binding affinity against 5-hydroxytryptamine 3 (5-HT3) receptor in rat brain cortical membranes using radioligand [3H]quipazine; type: cell membranes
T1 sequence (P35563 whole entry): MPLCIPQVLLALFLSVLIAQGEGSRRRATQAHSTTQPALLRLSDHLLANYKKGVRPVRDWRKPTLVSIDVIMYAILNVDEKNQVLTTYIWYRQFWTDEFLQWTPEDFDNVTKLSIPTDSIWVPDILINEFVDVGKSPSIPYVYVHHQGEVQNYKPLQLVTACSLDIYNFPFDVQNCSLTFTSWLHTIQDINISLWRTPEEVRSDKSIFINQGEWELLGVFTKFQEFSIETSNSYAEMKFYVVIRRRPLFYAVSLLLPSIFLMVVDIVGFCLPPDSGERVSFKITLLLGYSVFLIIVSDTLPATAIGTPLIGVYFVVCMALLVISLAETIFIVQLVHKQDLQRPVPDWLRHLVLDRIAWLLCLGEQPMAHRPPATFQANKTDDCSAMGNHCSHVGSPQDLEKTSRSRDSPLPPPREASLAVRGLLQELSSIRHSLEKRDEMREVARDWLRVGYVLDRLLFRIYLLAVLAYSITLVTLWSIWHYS
T1 sequence (Q9JJ16 whole entry): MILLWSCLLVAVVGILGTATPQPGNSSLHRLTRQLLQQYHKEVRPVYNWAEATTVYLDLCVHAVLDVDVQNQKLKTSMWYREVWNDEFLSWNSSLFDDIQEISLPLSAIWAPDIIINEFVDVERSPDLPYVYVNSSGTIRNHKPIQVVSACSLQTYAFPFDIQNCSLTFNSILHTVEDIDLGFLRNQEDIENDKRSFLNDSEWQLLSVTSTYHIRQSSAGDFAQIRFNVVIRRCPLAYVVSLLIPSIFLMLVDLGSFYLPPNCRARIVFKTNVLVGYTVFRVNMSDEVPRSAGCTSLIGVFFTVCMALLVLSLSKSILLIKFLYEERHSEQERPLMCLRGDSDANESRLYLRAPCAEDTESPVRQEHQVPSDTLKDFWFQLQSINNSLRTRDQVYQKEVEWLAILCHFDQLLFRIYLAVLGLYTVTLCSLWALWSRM
Procedure, shortened: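 Rat cerebral cortex membranes, washed in 50 mM Tris pH 7.4, incubated 45 min at 25 °C in Tris-Krebs buffer pH 7.4 with 0.3–0.7 nM [3H]quipazine plus 0.1 μM paroxetine. Ten test concentrations from 1e-12 to 1e-4 M. Nonspecific binding defined with 1.0 μM racemic zacopride. Filtration, scintillation counting, IC50 by iterative fit, Ki by Cheng-Prusoff. Means of ≥3 determinations, or of two.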

Rattus norvegicus [2] = assay: Potency to inhibit bradycardiac effect measured by Von Bezold-Jarisch assay in 8 anesthetized rats; type: functional; settings: read-out: ID50 (the source's name)
Procedure, shortened: (§1)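 Male Sprague-Dawley rats, 250–380 g, under urethane (1.5 g/kg ip), with cannulated trachea and femoral veins; heart rate recorded by ECG. Lowest consistent bradycardic dose of 2-methyl-5-HT titrated iv, then given every 12 min. Increasing iv doses given 5 min before each challenge, with saline vehicle group.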

Rattus norvegicus [3] = assay: Potency to inhibit bradycardiac effect measured by Von Bezold-Jarisch assay in 9 anesthetized rats; type: functional; settings: Rattus norvegicus; read-out: ID50 (the source's name); procedure, shortened: as §1
Canis familiaris [4] = assay: Inhibition of emesis induced by peroral administration of cisplatin in 6 dogs at 0.003 mg/kg; type: functional, Canis lupus familiaris; settings: route oral
Canis familiaris [5] = assay: Inhibition of emesis induced by intravenous administration of cisplatin in 6 dogs at 0.001 mg/kg (p<0.05); type: functional, Canis lupus familiaris
Canis familiaris [6] = assay: Inhibition of emesis induced by peroral administration of cisplatin in 6 dogs at 0.03 mg/kg (p<0.01); type: functional, Canis lupus familiaris; settings: route oral
Mustela putorius furo [7] = assay: Inhibition of emesis induced by peroral administration of cisplatin in 6 ferrets at 0.001 mg/kg; type: functional; settings: route oral
Mustela putorius furo [8] = assay: Inhibition of emesis induced by peroral administration of cisplatin in 5 ferrets at 0.1 mg/kg (p<0.005); type: functional; settings: route oral
Mustela putorius furo [9] = assay: Inhibition of emesis induced by intravenous administration of cisplatin in 5 ferrets at 0.003 mg/kg; type: functional
Canis familiaris [10] = assay: Inhibition of emesis induced by intravenous administration of cisplatin in 6 dogs at 0.003 mg/kg (p<0.01); type: functional, Canis lupus familiaris
Mustela putorius furo [11] = assay: Inhibition of emesis induced by peroral administration of cisplatin in 6 ferrets at 0.003 mg/kg (p<0.05); type: functional; settings: route oral
Canis familiaris [12] = assay: Inhibition of emesis induced by peroral administration of cisplatin in 6 dogs at 0.1 mg/kg (p<0.01); type: functional, Canis lupus familiaris; settings: route oral
Mustela putorius furo [13] = assay: Inhibition of emesis induced by intravenous administration of cisplatin in 9 ferrets at 0.001 mg/kg; type: functional
Canis familiaris [14] = assay: Inhibition of emesis induced by peroral administration of cisplatin in 6 dogs at 0.01 mg/kg (p<0.01); type: functional, Canis lupus familiaris; settings: route oral
Mustela putorius furo [15] = assay: Inhibition of emesis induced by peroral administration of cisplatin in 6 ferrets at 0.01 mg/kg (p<0.005); type: functional; settings: route oral
Mustela putorius furo [16] = assay: Inhibition of emesis induced by intravenous administration of cisplatin in 6 ferrets at 0.01 mg/kg (p<0.005); type: functional
Mustela putorius furo [17] = assay: Inhibition of emesis induced by peroral administration of cisplatin in 5 ferrets at 0.03 mg/kg (p<0.005); type: functional; settings: route oral
Canis familiaris [18] = assay: Inhibition of emesis induced by peroral administration of cisplatin in 6 dogs at 0.001 mg/kg; type: functional, Canis lupus familiaris; settings: route oral
Mustela putorius furo [19] = assay: Inhibition of emesis induced by intravenous administration of cisplatin in 5 ferrets at 0.03 mg/kg (p<0.005); type: functional
Canis familiaris [20] = assay: Inhibition of emesis induced by intravenous administration of cisplatin in 6 dogs at 0.03 mg/kg (p<0.01); type: functional, Canis lupus familiaris
Mustela putorius furo [21] = assay: Inhibition of emesis induced by intravenous administration of cisplatin in 6 ferrets at 0.1 mg/kg (p<0.005); type: functional

Compound: Cc1cccc(C(=O)N[C@@H]2CN3CCC2CC3)c1C
- Ki [1]: 158 nM

Compound: Cc1cccc2c(=O)n(C3CN4CCC3CC4)cc(C)c12.Cl (stereo not drawn)
- ED50 (Rattus norvegicus [2]): 0.25 µg/kg
- Ki [1]: 1 nM

Compound: O=C1c2cccc3c2[C@@H](CCC3)CN1C1CN2CCC1CC2 (mixture of isomers)
- Ki [1]: 0.316 nM

Compound: Cl.O=c1c2cccc3c2c(cn1C1CN2CCC1CC2)CC3 (stereo not drawn)
- ED50 (Rattus norvegicus [3]): 0.18 µg/kg
- Ki [1]: 0.631 nM

Compound: O=c1c2ccccc2c(-c2ccccc2)cn1[C@@H]1CN2CCC1CC2
- Ki [1]: 2.51 nM

Compound: O=c1c2cccc3c2c(cn1[C@H]1CN2CCC1CC2)CC3
- Ki [1]: 25.1 nM

Compound: Cc1cccc2c1CCN([C@@H]1CN3CCC1CC3)C2=O.Cl
- ED50 (Rattus norvegicus [2]): 0.13 µg/kg
- Ki [1]: 0.316 nM

Compound: Cc1c(C(=O)NC2CN3CCC2CC3)c2ccccc2n1C (stereo not drawn)
- Ki [1]: 39.8 nM

Compound: Cl.O=c1c2cccc3c2c(cn1[C@@H]1CN2CCC1CC2)CCCC3
- ED50 (Rattus norvegicus [2]): 0.09 µg/kg
- Ki [1]: 0.398 nM

Compound: COc1cccc2c(=O)n([C@@H]3CN4CCC3CC4)ccc12.Cl
- ED50 (Rattus norvegicus [2]): 0.03 µg/kg
- Ki [1]: 0.158 nM

Compound: COc1ccc2c3c(cn(C4CN5CCC4CC5)c(=O)c13)CCC2 (stereo not drawn)
- Ki [1]: 158 nM

Compound: O=C1c2cccc3c2[C@@H](CCC3)CN1[C@H]1CN2CCC1CC2
- Ki [1]: 3.98 nM

Compound: CN1[C@@H]2CC[C@H]1C[C@@H](OC(=O)c1c[nH]c3ccccc13)C2 [TROPISETRON]
- ED50 (Rattus norvegicus [2]): 0.4 µg/kg
- Ki [1]: 2 nM

Compound: Cn1cc(C(=O)N[C@@H]2CN3CCC2CC3)c2ccccc21
- Ki [1]: 0.398 nM

Compound: COc1cccc2c1CCN(C1CN3CCC1CC3)C2=O (stereo not drawn)
- Ki [1]: 0.2 nM

Compound: Cl.O=C1c2cccc3c2[C@H](CCC3)CN1[C@@H]1CN2CCC1CC2 [PALONOSETRON HYDROCHLORIDE]
- No. of emetic episodes (Canis familiaris [4]): 16.17
- No. of emetic episodes (Canis familiaris [5]): 7.17
- No. of emetic episodes (Canis familiaris [6]): 2.67
- No. of emetic episodes (Mustela putorius furo [7]): 15.17
- No. of emetic episodes (Mustela putorius furo [8]): 0.8
- No. of emetic episodes (Mustela putorius furo [9]): 0.6
- No. of emetic episodes (Canis familiaris [10]): 4.33
- ED50 (Rattus norvegicus [2]): 0.02 µg/kg
- No. of emetic episodes (Mustela putorius furo [11]): 7.17
- No. of emetic episodes (Canis familiaris [12]): 0
- No. of emetic episodes (Mustela putorius furo [13]): 9.67
- No. of emetic episodes (Canis familiaris [14]): 4
- No. of emetic episodes (Mustela putorius furo [15]): 2.17
- No. of emetic episodes (Mustela putorius furo [16]): 0
- No. of emetic episodes (Mustela putorius furo [17]): 1.8
- No. of emetic episodes (Canis familiaris [18]): 12.83
- No. of emetic episodes (Mustela putorius furo [19]): 0
- No. of emetic episodes (Canis familiaris [20]): 1.33
- No. of emetic episodes (Mustela putorius furo [21]): 0.17
- Ki [1]: 0.0398 nM

Compound: Cc1ccccc1C(=O)NC1CN2CCC1CC2 (stereo not drawn)
- Ki [1]: 631 nM

Compound: Cn1cc(C(=O)NC2CN3CCC2CC3)c2ccccc21 (stereo not drawn)
- Ki [1]: 2 nM

Compound: O=C(N[C@@H]1CN2CCC1CC2)c1cccc2c1CCCC2
- Ki [1]: 200 nM

Compound: O=C(NC1CN2CCC1CC2)c1c2n(c3ccccc13)CCCC2 (stereo not drawn)
- Ki [1]: 2.51 nM

Compound: O=C1c2ccccc2CCN1C1CN2CCC1CC2 (stereo not drawn)
- Ki [1]: 10 nM

Compound: COc1ccc2c(=O)n([C@@H]3CN4CCC3CC4)cc3c2c1CCC3
- Ki [1]: 12.6 nM

Compound: O=c1c2ccccc2ccn1C1CN2CCC1CC2 (stereo not drawn)
- Ki [1]: 10 nM
